Laboratory results published in ChEMBL document CHEMBL2413071, “Discovery of 2-methyl-1-{1-[(5-methyl-1H-indol-2-yl)carbonyl]piperidin-4-yl}propan-2-ol: a novel, potent and selective type 5 17β-hydroxysteroid dehydrogenase inhibitor” (Bioorg Med Chem, 2013).
Values belong to the molecule of their own block, whether it stands above or below them. Active and inactive are the calls of the source. The rule behind the calls is not given here.

Experiments:
[1] = Solubility of the compound at pH 6.8; assay type: physicochemical; details: buffer
In short: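 A 10 mM DMSO solution (13 μL) was added to 1 mL of Japanese Pharmacopoeia second disintegration fluid (pH 6.8) and shaken at 25 °C for 20 h. Solubility was calculated from the LC peak-area ratio of sample to standard.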

[2] = Permeability of the compound after 2 hrs at pH 6.5 by PAMPA; assay type: ADME; details: read-out: permeability
In short: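 PAMPA used a donor at pH 6.5 (universal buffer, 10% DMSO, typical final sample 50 μM, filtered) and an acceptor at pH 7.4, separated by a filter coated with 20% lecithin in dodecane. Plates were incubated at 25 °C for 2 h under saturated humidity. Both compartments were quantified by UV spectrum (270-400 nm) against standards, with a mass balance correction; Pe was then calculated.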

[3] = Plasma concentration in ICR mouse at 30 mg/kg, po after 1 hr by HPLC analysis; assay type: ADME, organism-based; set-up: dose 30 mg/kg, route oral
In short: (§1)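 ICR mice were dosed orally, and blood was collected 1 or 4 h later. Compound was extracted from plasma with acetonitrile and quantified by HPLC.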

[4] = biological target: T1, Aldo-keto reductase family 1 member C3 (Homo sapiens, UniProt P42330); test: Inhibition of human 17beta-HSD5 expressed in human CWR22R cells using androstenedione as substrate assessed as testosterone synthesis after 4 hrs; assay type: cell-based
T1 sequence (P42330 whole entry): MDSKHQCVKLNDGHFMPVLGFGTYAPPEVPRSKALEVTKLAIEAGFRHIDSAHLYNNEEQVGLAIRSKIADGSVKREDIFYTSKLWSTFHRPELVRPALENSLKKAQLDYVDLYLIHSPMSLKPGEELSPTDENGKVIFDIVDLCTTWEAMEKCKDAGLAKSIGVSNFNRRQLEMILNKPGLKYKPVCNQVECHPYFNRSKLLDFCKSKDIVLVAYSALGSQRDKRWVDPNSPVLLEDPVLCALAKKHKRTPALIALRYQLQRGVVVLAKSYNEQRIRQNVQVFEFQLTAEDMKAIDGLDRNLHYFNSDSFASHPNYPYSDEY
In short: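 CWR22R cells were seeded at 2×10^4 cells/well in RPMI-1640/10% FBS and incubated overnight at 37 °C, 5% CO2. Compound was added with androstenedione (final 300 nmol/mL). After 4 h, supernatant testosterone was quantified by DELFIA.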

[5] = Plasma concentration in ICR mouse at 30 mg/kg, po after 4 hrs by HPLC analysis; assay type: ADME, organism-based; set-up: dose 30 mg/kg, route oral; in short: as §1
[6] = biological target: T1, Aldo-keto reductase family 1 member C3; test: Inhibition of human 17beta-HSD5 expressed in HEK293 cells using androstenedione as substrate assessed as testosterone synthesis after 4 hrs; assay type: cell-based
In short: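 HEK293 cells stably expressing human 17β-HSD5 were seeded at 2×10^4 cells/well in D-MEM/10% FBS and incubated overnight at 37 °C, 5% CO2. Androstenedione (final 300 nmol/mL) was added with compound. After 4 h, supernatant testosterone was measured by DELFIA immunoassay.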

Cytochrome P450 2D6 = Cytochrome P450 2D6 (Homo sapiens, UniProt P10635); test: Inhibition of CYP2D6 (unknown origin); assay type: ADME
[7] = Total clearance in Sprague-Dawley rat at 1 mg/kg, iv; assay type: ADME, organism-based; set-up: dose 1 mg/kg, route intravenous; details: in vivo
In short: (§2)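 Male Sprague-Dawley rats aged 8 weeks received a single 1 mg/kg dose. The iv vehicle was saline with 15% DMF and 20% PEG 400; the oral vehicle was water with 10% DMF and 10% propylene glycol. Blood was sampled at multiple times up to 24 h and spun at 16,000 g for 2 min at 4 °C. Plasma drug was measured by HPLC-MS/MS.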

[8] = Cmax in Sprague-Dawley rat at 1 mg/kg, po; assay type: ADME, organism-based; set-up: dose 1 mg/kg, route oral; details: in vivo; in short: as §2
[9] = biological target: T1, Aldo-keto reductase family 1 member C3; test: Inhibition of human AKR1C3-mediated 9,10-phenanthrenequinone reduction after 10 to 20 mins by spectrophotometry in presence of NADPH
In short: (§3)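 Purified human AKR1C enzyme (final 10 μg/mL) was mixed with 9,10-phenanthrenequinone (4 μmol/L), NADPH (200 μmol/L) and compound in 100 mM potassium phosphate pH 6.0, at room temperature for 10-20 min. NADPH absorbance was read at 340 nm and normalized to no-enzyme (0%) and no-compound (100%) controls. IC50 was obtained by Sigmoid-Emax nonlinear regression.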

Mus musculus [10] = test: Inhibition of androstenedione-induced testosterone production in tumor of human CWR22R cells xenografted in BALB/c athymic nude mouse at 10 mg/kg, po treated 1 hr prior to androstenedione-challenge measured after 2 hrs; assay type: functional, organism-based; set-up: dose 10 mg/kg
In short: (§4)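 Male BALB/c athymic nude mice aged 4-6 weeks were castrated, then given subcutaneous CWR22R tumor cells (protease-digested fragments in RPMI 1640/20% FBS mixed 1:1 with Matrigel) into each flank. About 3 weeks later, size-matched mice were randomized (n = 4/group) and dosed orally. Androstenedione (1 ng/100 mm3 tumor) was injected intratumorally 1 h post-dose. Tumors were removed at 2 h, homogenized in 200 mmol/L phosphate pH 7.4, and extracted with tert-butyl methyl ether; testosterone was read by DELFIA.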

Cytochrome P450 2C9 = Cytochrome P450 2C9 (Homo sapiens, UniProt P11712); test: Inhibition of CYP2C9 (unknown origin); assay type: ADME
Cytochrome P450 3A4 = Cytochrome P450 3A4 (Homo sapiens, UniProt P08684); test: Inhibition of CYP3A4 (unknown origin) using nifedipine as substrate; assay type: ADME
[11] = Half life in Sprague-Dawley rat at 1 mg/kg, iv; assay type: ADME, organism-based; set-up: dose 1 mg/kg, route intravenous; details: in vivo; in short: as §2
[12] = Oral bioavailability in Sprague-Dawley rat at 1 mg/kg; assay type: ADME, organism-based; details: in vivo; in short: as §2
[13] = AUC (0 to 24 hrs) in Sprague-Dawley rat at 1 mg/kg, po; assay type: ADME, organism-based; set-up: time < 24 hr, dose 1 mg/kg, route oral; details: plasma; in short: as §2
[14] = AUC (0 to 24 hrs) in Sprague-Dawley rat at 1 mg/kg, iv; assay type: ADME, organism-based; set-up: time < 24 hr, dose 1 mg/kg, route intravenous; details: plasma; in short: as §2
[15] = Tmax in Sprague-Dawley rat at 1 mg/kg, po; assay type: ADME, organism-based; set-up: dose 1 mg/kg, route oral; details: in vivo; in short: as §2
[16] = Volume of distribution at steady state in Sprague-Dawley rat at 1 mg/kg, iv; assay type: ADME, organism-based; set-up: dose 1 mg/kg, route intravenous; details: in vivo, read-out: Vdss; in short: as §2
Cytochrome P450 2C19 = Cytochrome P450 2C19 (Homo sapiens, UniProt P33261); test: Inhibition of CYP2C19 (unknown origin); assay type: ADME
[17] = biological target: Voltage-gated inwardly rectifying potassium channel KCNH2 (Homo sapiens, UniProt Q12809); test: Inhibition of human ERG channel by Rb efflux assay
Cytochrome P450 1A2 = biological target: T2, Cytochrome P450 1A2 (Homo sapiens, UniProt P05177); test: Inhibition of CYP1A2 (unknown origin); assay type: ADME
T2 sequence (P05177 whole entry): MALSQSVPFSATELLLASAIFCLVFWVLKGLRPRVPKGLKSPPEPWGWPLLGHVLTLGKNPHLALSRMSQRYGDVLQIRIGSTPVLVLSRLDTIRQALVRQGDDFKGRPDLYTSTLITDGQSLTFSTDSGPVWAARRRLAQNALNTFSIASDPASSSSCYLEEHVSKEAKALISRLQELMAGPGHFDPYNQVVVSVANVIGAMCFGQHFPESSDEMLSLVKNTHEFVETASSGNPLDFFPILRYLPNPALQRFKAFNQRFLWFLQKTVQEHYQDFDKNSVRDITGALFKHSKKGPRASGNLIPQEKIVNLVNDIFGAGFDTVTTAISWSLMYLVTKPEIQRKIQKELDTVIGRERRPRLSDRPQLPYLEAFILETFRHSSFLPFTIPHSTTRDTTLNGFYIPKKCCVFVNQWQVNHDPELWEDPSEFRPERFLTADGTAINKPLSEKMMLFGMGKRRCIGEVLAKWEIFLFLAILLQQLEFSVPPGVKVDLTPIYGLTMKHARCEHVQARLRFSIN

Mus musculus [18] = test: Inhibition of androstenedione-induced testosterone production in tumor of human CWR22R cells xenografted in po dosed BALB/c athymic nude mouse treated 1 hr prior to androstenedione-challenge measured after 2 hrs; assay type: functional, organism-based; in short: as §4
[19] = biological target: T3, Aldo-keto reductase family 1 member C2 (Homo sapiens, UniProt P52895); test: Inhibition of human AKR1C2-mediated 9,10-phenanthrenequinone reduction after 10 to 20 mins by spectrophotometry in presence of NADPH; in short: as §3
T3 sequence (P52895 whole entry): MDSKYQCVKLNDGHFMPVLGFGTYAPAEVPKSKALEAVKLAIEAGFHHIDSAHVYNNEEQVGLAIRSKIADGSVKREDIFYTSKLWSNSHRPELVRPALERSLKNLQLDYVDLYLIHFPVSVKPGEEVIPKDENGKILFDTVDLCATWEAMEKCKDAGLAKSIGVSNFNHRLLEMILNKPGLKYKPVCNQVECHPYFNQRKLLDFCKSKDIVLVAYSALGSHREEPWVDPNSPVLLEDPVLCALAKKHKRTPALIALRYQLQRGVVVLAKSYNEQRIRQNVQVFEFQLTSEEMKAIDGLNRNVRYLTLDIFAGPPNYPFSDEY

Chain of Cytochrome P450 2C9 (P11712 whole entry): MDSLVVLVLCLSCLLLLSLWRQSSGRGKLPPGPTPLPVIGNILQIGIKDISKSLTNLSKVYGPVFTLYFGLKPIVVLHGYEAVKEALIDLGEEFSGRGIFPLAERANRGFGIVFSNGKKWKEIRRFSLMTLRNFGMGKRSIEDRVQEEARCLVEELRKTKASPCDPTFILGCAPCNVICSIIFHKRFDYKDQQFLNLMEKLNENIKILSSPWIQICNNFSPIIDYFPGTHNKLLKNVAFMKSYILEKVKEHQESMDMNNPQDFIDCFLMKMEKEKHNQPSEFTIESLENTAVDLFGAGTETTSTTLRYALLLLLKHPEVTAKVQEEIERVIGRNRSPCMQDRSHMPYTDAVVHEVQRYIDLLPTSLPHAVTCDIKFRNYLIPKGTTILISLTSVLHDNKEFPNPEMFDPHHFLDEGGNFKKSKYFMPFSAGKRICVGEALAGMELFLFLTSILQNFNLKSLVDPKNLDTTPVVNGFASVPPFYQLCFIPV
Chain of Cytochrome P450 3A4 (P08684 whole entry): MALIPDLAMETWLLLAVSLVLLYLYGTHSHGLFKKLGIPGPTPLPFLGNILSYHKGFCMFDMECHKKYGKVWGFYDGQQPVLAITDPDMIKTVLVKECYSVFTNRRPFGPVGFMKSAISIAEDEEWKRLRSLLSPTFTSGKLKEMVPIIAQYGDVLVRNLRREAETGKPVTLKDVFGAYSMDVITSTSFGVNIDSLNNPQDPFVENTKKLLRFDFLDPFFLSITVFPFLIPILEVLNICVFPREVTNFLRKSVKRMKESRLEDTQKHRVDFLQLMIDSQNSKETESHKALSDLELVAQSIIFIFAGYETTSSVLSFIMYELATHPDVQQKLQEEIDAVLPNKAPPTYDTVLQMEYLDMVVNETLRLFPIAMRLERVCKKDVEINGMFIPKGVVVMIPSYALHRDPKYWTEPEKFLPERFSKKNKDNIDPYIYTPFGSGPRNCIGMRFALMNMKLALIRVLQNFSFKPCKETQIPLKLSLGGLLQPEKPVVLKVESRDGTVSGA
Chain of Cytochrome P450 2C19 (P33261 whole entry): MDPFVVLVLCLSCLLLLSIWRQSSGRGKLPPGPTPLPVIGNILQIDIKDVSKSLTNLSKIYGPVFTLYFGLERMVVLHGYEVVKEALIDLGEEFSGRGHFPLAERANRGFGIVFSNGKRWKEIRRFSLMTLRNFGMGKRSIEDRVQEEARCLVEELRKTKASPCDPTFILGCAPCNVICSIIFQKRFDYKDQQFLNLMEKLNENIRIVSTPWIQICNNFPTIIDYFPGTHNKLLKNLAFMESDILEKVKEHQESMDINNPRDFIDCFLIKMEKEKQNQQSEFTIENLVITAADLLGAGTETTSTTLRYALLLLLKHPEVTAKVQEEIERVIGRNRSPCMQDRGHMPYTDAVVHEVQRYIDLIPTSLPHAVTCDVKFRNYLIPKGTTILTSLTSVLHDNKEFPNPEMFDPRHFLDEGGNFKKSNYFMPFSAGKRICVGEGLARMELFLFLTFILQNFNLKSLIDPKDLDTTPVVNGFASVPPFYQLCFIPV
Chain of Voltage-gated inwardly rectifying potassium channel KCNH2 (Q12809 whole entry): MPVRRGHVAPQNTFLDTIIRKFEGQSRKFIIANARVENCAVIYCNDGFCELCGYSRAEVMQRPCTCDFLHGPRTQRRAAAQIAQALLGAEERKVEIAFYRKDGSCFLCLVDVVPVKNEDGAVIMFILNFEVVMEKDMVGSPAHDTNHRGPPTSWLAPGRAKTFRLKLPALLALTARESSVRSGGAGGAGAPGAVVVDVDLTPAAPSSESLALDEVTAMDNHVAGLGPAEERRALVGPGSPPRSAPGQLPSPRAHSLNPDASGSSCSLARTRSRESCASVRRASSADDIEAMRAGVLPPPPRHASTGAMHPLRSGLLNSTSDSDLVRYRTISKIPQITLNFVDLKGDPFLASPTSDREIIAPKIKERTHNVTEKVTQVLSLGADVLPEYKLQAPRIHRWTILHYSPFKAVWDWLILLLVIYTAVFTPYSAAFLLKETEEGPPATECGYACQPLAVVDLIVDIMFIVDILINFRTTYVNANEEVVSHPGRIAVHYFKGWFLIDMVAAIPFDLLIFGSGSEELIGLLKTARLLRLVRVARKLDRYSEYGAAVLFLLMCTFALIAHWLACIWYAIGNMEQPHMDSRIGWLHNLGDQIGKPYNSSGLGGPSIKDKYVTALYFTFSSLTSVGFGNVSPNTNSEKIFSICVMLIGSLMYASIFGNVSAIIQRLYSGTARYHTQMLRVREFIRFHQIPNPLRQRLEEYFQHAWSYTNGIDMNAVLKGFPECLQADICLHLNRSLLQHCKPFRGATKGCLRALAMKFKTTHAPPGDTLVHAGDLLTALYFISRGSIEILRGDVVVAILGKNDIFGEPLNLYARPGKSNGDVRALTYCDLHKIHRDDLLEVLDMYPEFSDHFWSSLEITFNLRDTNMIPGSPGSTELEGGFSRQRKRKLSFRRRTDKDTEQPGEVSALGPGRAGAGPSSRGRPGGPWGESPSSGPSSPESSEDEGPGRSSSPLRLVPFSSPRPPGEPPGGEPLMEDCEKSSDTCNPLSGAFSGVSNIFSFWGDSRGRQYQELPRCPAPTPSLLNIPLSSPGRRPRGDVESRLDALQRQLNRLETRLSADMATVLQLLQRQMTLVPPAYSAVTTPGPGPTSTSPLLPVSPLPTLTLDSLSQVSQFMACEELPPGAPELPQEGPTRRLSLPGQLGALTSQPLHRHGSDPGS
Chain of Cytochrome P450 2D6 (P10635 whole entry): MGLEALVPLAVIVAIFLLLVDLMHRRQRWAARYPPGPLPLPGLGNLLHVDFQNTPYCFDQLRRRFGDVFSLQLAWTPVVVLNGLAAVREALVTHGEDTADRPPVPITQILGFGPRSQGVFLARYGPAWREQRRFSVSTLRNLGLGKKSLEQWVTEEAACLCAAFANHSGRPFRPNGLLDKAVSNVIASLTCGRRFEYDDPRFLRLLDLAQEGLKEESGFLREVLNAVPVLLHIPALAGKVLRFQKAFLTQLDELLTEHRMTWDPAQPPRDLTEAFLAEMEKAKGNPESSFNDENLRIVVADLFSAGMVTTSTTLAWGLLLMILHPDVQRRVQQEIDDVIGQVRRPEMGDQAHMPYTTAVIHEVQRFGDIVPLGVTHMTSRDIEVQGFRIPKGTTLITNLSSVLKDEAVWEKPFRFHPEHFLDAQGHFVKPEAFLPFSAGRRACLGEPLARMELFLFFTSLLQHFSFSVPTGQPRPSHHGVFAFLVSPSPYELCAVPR

solubility [1]: > 100 µM
Papp at 2 h [2]: > 30 ×10⁻⁶ cm/s
concentration at 1 h [3]: < 100 nM
IC50 [4]: 58 nM
concentration at 4 h [5]: < 100 nM
IC50 [6]: 37 nM
SMILES: Cc1ccc2[nH]c(C(=O)N3CCC(CCO)CC3)cc2c1

IC50 [6]: 140 nM
SMILES: O=C(c1cc2ccccc2[nH]1)N1CC(CCO)C1

IC50 [6]: 230 nM
SMILES: O=C(c1cc2ccccc2[nH]1)N1CCCCC1CCO (centres undefined)

IC50 (Cytochrome P450 2D6): > 25 µM
clearance [7]: 42 mL/min/kg
solubility [1]: > 100 µM
Cmax [8]: 180 ng/mL
Papp at 2 h [2]: > 30 ×10⁻⁶ cm/s
IC50 [9]: 24 nM
IC50 (Cytochrome P450 2C9): > 25 µM
IC50 (Cytochrome P450 3A4): > 100 µM
concentration at 1 h [3]: 10900 nM
half-life [11]: 27.6 min
bioavailability [12]: 65%
AUC(0-t) at 24 h [13]: 255 ng·h/mL
AUC(0-t) at 24 h [14]: 395 ng·h/mL
IC50 [4]: 1.9 nM
concentration at 4 h [5]: 3100 nM
Tmax [15]: 30 min
Vd [16]: 1.7 L/kg
IC50 (Cytochrome P450 2C19): > 25 µM
IC50 (Cytochrome P450 1A2): > 25 µM
IC50 [6]: 0.34 nM
IC50 [19]: > 20 µM
SMILES: Cc1ccc2[nH]c(C(=O)N3CCC(CC(C)(C)O)CC3)cc2c1
inhibition (Mus musculus [10]): Active
IC50 [17]: > 100 µM
inhibition (Mus musculus [18]): Dose-dependent effect

IC50 [6]: 1100 nM
SMILES: O=C(c1cc2ccccc2[nH]1)N1CCC(CCO)C1 (centres undefined)

IC50 [6]: > 10000 nM
SMILES: Cc1ccc2[nH]c(C(=O)N3CCC(CC(=O)O)CC3)cc2c1

IC50 [6]: 790 nM
SMILES: Cc1ccc2[nH]c(C(=O)N3CCC(CO)CC3)cc2c1

solubility [1]: > 100 µM
Papp at 2 h [2]: 26 ×10⁻⁶ cm/s
concentration at 1 h [3]: 2610 nM
concentration at 4 h [5]: < 100 nM
IC50 [6]: 2.1 nM
SMILES: CC(C)(O)CC1CCN(C(=O)c2cc3ccccc3[nH]2)CC1

IC50 [6]: 4.5 nM
SMILES: O=C(c1cc2ccccc2[nH]1)N1CCC(CCO)CC1

IC50 [6]: 2800 nM
SMILES: Cc1ccc2[nH]c(C(=O)N3CC=CCC3)cc2c1

IC50 [6]: 160 nM
SMILES: Cc1ccc2[nH]c(C(=O)N3CCC(CCCO)CC3)cc2c1

IC50 [6]: 2100 nM
SMILES: O=C(c1cc2ccccc2[nH]1)N1CCCC(CCO)C1 (centres undefined)

IC50 [6]: 1200 nM
SMILES: O=C(NCCCCCO)c1cc2ccccc2[nH]1

IC50 [6]: 12 nM
SMILES: CC(O)CC1CCN(C(=O)c2cc3ccccc3[nH]2)CC1 (centres undefined)

IC50 [6]: 33 nM
SMILES: COCCC1CCN(C(=O)c2cc3ccccc3[nH]2)CC1

IC50 [6]: 13 nM
SMILES: CC(=O)CC1CCN(C(=O)c2cc3ccccc3[nH]2)CC1

IC50 [6]: 770 nM
SMILES: Cc1ccc2[nH]c(C(=O)N3CCN(CCO)CC3)cc2c1
